The values below come from ChEMBL document CHEMBL1131183, “New 1alpha,25-dihydroxy-19-norvitamin D3 compounds of high biological activity: synthesis and biological evaluation of 2-hydroxymethyl, 2-methyl, and 2-methylene analogues” (1998).

Where “and” joins values, the source holds several entries; their conditions need not be identical. Identical values can stand only once.

The species entered for assay [1] is Rattus norvegicus. Description: Bone calcium mobilization measured in vitamin D-deficient rats on a low-calcium diet(260). Format: functional, organism-based. Summed up: (§1)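 Weanling male rats kept on 0.47% Ca diet 1 week, then 0.02% Ca diet 3 weeks; dosed ip daily for 7 days (130 or 260 pmol) in 0.1 mL propylene glycol/ethanol 95:5 during last week; vehicle controls. Serum Ca measured 24 h after last dose by atomic absorption with 0.1% LaCl3; rise in serum Ca taken as bone mobilization. ≥6 rats/group, mean ± SEM, Student's t-test.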

Assay [2] is filed under the species Rattus norvegicus. Kind of assay: Bone calcium mobilization measured in vitamin D-deficient rats on a low-calcium diet(130). Format: functional, organism-based. In a few lines: as §1
The species named for assay [3] is Rattus norvegicus. Description: Support of intestinal calcium transport measured in vitamin D-deficient rats on a low-calcium diet(260). Format: functional. Summed up:
(§2)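 Vitamin D-deficient weanling male rats, 0.47% Ca diet 1 week then 0.02% Ca diet 3 weeks, given 130 or 260 pmol ip daily for 7 days in 0.1 mL propylene glycol/ethanol 95:5; vehicle controls. Killed 24 h after last dose; everted sac of proximal 10 cm intestine, Ca by atomic absorption, expressed as serosal/mucosal ratio. ≥6 rats/group, mean ± SEM, t-test.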

The subject of assay [4] is HL-60. Kind of assay: Induced differentiation of human promyelocyte HL-60 cells into monocytes. Format: functional. The following applies: read-out: ED50 (the source's name).
For assay [5], the species on record is Rattus norvegicus. Kind of assay: Support of intestinal calcium transport measured in vitamin D-deficient rats on a low-calcium diet(130). Format: functional. In a few lines:
as §2

Assay [6] addresses T1, Vitamin D3 receptor (Sus scrofa) (UniProt A3RGC1).
T1 sequence (whole entry): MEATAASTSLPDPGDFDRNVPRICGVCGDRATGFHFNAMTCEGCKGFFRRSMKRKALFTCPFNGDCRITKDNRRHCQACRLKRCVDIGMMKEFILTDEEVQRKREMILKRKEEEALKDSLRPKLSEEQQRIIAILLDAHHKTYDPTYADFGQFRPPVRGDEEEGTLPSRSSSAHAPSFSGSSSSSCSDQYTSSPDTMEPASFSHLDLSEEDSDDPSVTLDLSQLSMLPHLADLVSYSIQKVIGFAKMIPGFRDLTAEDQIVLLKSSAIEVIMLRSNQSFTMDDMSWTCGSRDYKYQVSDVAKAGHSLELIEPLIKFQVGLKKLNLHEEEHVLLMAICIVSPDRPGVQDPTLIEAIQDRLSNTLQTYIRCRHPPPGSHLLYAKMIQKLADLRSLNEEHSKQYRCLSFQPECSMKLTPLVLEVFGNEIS

For assay [7], the target named is T1, Vitamin D3 receptor (Sus scrofa). Kind of assay: Inhibition of 1-alpha,25-(OH)2D3 binding to porcine intestinal vitamin D receptor. In a few lines:
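Porcine intestinal nuclear extract, 0.1 mg protein (200 fmol binding activity) per tube, incubated with 10 000 cpm 1α,25-(OH)2[26,27-3H]D3 plus graded unlabelled standard or analogue in ethanol, 4 h room temperature with shaking. Bound label captured on hydroxyapatite, washed with TE/5% Triton, counted by scintillation. ED50 = concentration displacing 50% of label, from dose-response curves; triplicate on two occasions.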

As to `C[C@@H](CCCC(C)(C)O)[C@H]1CC[C@H]2/C(=C/C=C3C[C@@H](O)C(CO)[C@H](O)C3)CCC[C@]12C` (stereo partly specified) [listing 1 of 3 here], the Serum Ca2+ in assay [1] is 3.5 and 3.9; in assay [2], 3.6 and 4.

For the molecule `C=C1[C@H](O)CC(=C/C=C2\CCC[C@]3(C)[C@@H]([C@@H](C)CCCC(C)(C)O)CC[C@@H]23)C[C@H]1O` [DP001], the figures for the “Ca2+ transport S/M” value in assay [3] and in assay [5] were 4.6 and 5.8, respectively. For the same molecule, the Serum Ca2+ in assay [1] turned out to be 14.4; in assay [2], 13.8. Besides, in assay [4] (Homo sapiens, HL-60), the EC50 is 0.15 nM. In addition, the ED50 in assay [6] came out at 0.1 nM.

`CC1[C@H](O)CC(=C/C=C2\CCC[C@]3(C)[C@@H]([C@H](C)CCCC(C)(C)O)CC[C@@H]23)C[C@H]1O` (stereo partly specified) [listing 1 of 3 here]: the “Ca2+ transport S/M” value in assay [3] was determined as 3; in assay [5] it was 4.4. The EC50 in assay [4] was 8 nM.

For the molecule `CC1[C@H](O)CC(=C/C=C2\CCC[C@]3(C)[C@@H]([C@H](C)CCCC(C)(C)O)CC[C@@H]23)C[C@H]1O` (stereo partly specified) [listing 2 of 3 here], the Serum Ca2+ in assay [1] was 3.8 and 5.8; in assay [2], 4.1 and 4.8.

Consider `CC1[C@H](O)CC(=C/C=C2\CCC[C@]3(C)[C@@H]([C@@H](C)CCCC(C)(C)O)CC[C@@H]23)C[C@H]1O` (stereo partly specified) [listing 1 of 3 here], for which the “Ca2+ transport S/M” value in assay [3] is given as 8.4; in assay [5], 12.9. Moreover, the EC50 in assay [4] worked out at 0.07 nM.

In the case of `C=C1[C@H](O)CC(=C/C=C2\CCC[C@]3(C)[C@@H]([C@H](C)CCCC(C)(C)O)CC[C@@H]23)C[C@H]1O`, the figures for the “Ca2+ transport S/M” value in assay [3] and in assay [5] were 4.9 and 5.3, respectively. The Serum Ca2+ in assay [1] was 9.6; in assay [2] it was 9.9. The EC50 in assay [4] (Homo sapiens, HL-60) came out at 4.2 nM. Moreover, in assay [6], the ED50 was 0.12 nM.

With `CC1[C@H](O)CC(=C/C=C2\CCC[C@]3(C)[C@@H]([C@H](C)CCCC(C)(C)O)CC[C@@H]23)C[C@H]1O` (stereo partly specified) [listing 3 of 3 here], the “Ca2+ transport S/M” value in assay [3] was 5.3; in assay [5], 4.3. Further, in assay [4], the EC50 was 0.08 nM.

On to `CC1[C@H](O)CC(=C/C=C2\CCC[C@]3(C)[C@@H]([C@@H](C)CCCC(C)(C)O)CC[C@@H]23)C[C@H]1O` (stereo partly specified) [listing 2 of 3 here], for which the “Ca2+ transport S/M” value in assay [3] turned out to be 3.8; in assay [5], 2.9. In addition, the EC50 in assay [4] was determined as 0.7 nM.

In the case of `C[C@@H](CCCC(C)(C)O)[C@H]1CC[C@H]2/C(=C/C=C3C[C@@H](O)C(CO)[C@H](O)C3)CCC[C@]12C` (stereo partly specified) [listing 2 of 3 here], the “Ca2+ transport S/M” value in assay [3] and in assay [5] was 3.5 each time. Besides, the EC50 in assay [4] was determined as 4.5 nM.

With `CC1[C@H](O)CC(=C/C=C2\CCC[C@]3(C)[C@@H]([C@@H](C)CCCC(C)(C)O)CC[C@@H]23)C[C@H]1O` (stereo partly specified) [listing 3 of 3 here], the Serum Ca2+ in assay [1] was 10.3 and 4.4; in assay [2], 8.3 and 4.4. Besides, the ED50 in assay [6] is 0.4 nM and 0.5 nM.

For the molecule `C=C1/C(=C\C=C2/CCC[C@]3(C)[C@@H]([C@H](C)CCCC(C)(C)O)CC[C@@H]23)C[C@@H](O)C[C@@H]1O` [CALCITRIOL], in assay [7], the ED50 turned out to be 0.09 nM. The “Ca2+ transport S/M” value in assay [3] is 6.2 and 5.6 and 4.6 and 6.6. In assay [1], the Serum Ca2+ was 6.6 [middle of 4 runs].

Consider `C[C@H](CCCC(C)(C)O)[C@H]1CC[C@H]2/C(=C/C=C3C[C@@H](O)C(CO)[C@H](O)C3)CCC[C@]12C` (stereo partly specified), for which the EC50 in assay [4] (Homo sapiens, HL-60) worked out at 20 nM.

`C[C@@H](CCCC(C)(C)O)[C@H]1CC[C@H]2/C(=C/C=C3C[C@@H](O)C(CO)[C@H](O)C3)CCC[C@]12C` (stereo partly specified) [listing 3 of 3 here]: the “Ca2+ transport S/M” value in assay [3] turned out to be 5.8; in assay [5], 5. The EC50 in assay [4] amounted to 2 nM.
